Broadly, the IC50 is the concentration needed to halve the response being measured. Higher therefore signals a need for much substance. What is called half-life is how long it takes for the measured level to halve. What is called bioavailability is dose-corrected exposure relative to a reference, in per cent. Low values mean poor availability, high ones good availability. The term Cmax denotes the peak of the concentration-time curve. Usually AUC stands for concentration integrated over time. The Tmax is the time at which the peak concentration occurs.

The results in this text go back to ChEMBL document CHEMBL1142709, “Discovery and evaluation of 2-anilino-5-aryloxazoles as a novel class of VEGFR2 kinase inhibitors” (J Med Chem, 2005).

Data set [1] can be described thus: Inhibition of basic FGF-induced proliferation of human umbilical vein endothelial cells. It is filed as functional, cell-based. To be noted: Endothelial cell.
Data set [2] is described as follows: Half life in rats dosed at […] iv in 10% HP-alpha-cyclodextrin in 0.05 M acetic acid and 10 mg/kg po in 0.5% HPMCw/0.1% Tween 80 (n=3). It is filed as ADME, organism-based. Conditions: rat, in vivo.
A short description of data set [3]: Distribution at steady state was determined in dogs dosed at […] and 1 mg/kg po in 0.5% HPMC w/0.1%Tween 80 (n=2). It is filed as ADME, organism-based, Canis lupus familiaris. To be noted: dog, in vivo, iv, read-out: Vdss.
Data set [4] can be described thus: Half life in dogs dosed at 1 mg/kg iv in 40% […] and 1 mg/kg po in 0.5% HPMC w/0.1%Tween 80 (n=2). It is filed as ADME, organism-based, Canis lupus familiaris. To be noted: dog, in vivo. In short, it runs like this: (§1)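 Male beagle dogs (n = 2). IV 1 mg/kg in 40% SBE-β-cyclodextrin and oral gavage 1 mg/kg in 0.5% HPMC/0.1% Tween 80, dose volume 0.5 mL/kg. Plasma precipitated with four volumes of acetonitrile and analysed by HPLC/MS. Parameters are averages of two dogs.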

Data set [5] in a line: Bioavailability of compound was determined in rats dosed at […] iv in 10% HP-alpha-cyclodextrin in 0.05 M acetic acid and 10 mg/kg po in 0.5% HPMCw/0.1% Tween 80 (n=3). It is filed as ADME, organism-based. Conditions: rat, in vivo.
The nature of data set [6]: Bioavailability of compound was determined in dogs dosed at 1 mg/kg iv in 40% […] and 1 mg/kg po in 0.5% HPMC w/0.1%Tween 80 (n=2). It is filed as ADME, organism-based, Canis lupus familiaris. To be noted: dog, in vivo. A digest of the protocol: as §1
Data set [7] is described as follows: Distribution at steady state was determined in rats dosed at […] iv in 10% HP-alpha-cyclodextrin in 0.05 M acetic acid and 10 mg/kg po in 0.5% HPMCw/0.1% Tween 80 (n=3). It is filed as ADME, organism-based. Conditions: rat, in vivo, read-out: Vdss.
For a further data set, the system named is HT-29. In words: In vitro inhibition of human colon tumor HT-29 cell proliferation. It is filed as functional, cell-based.
The nature of data set [8]: Peak plasma concentration in mice following oral administration of an aqueous solution of the bis-mesylate salt of the compound. It is filed as ADME, organism-based. Also on record: route oral. Conditions: mouse. In short, it runs like this:
(§2)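 Male CD mice (n = 2) given the bis-mesylate salt as an aqueous solution at 100 mg/kg by oral gavage, dose volume 10 mL/kg. Plasma taken from blood kept on wet ice, stored at -20 °C, protein-precipitated with four volumes of acetonitrile and analysed by HPLC/MS.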

The nature of data set [9]: Area under concentration time curve in mice following oral administration of an aqueous solution of the bis-mesylate salt of the compound. It is filed as ADME. To be noted: mouse, in vivo. In short, it runs like this:
as §2

Data set [10] can be described thus: Time at which peak plasma concentration is attained in mice following oral administration of an aqueous solution of the bis-mesylate salt of the compound. It is filed as ADME, organism-based. To be noted: mouse. A digest of the protocol: as §2

In the case of `CCS(=O)(=O)c1ccc(OC)c(Nc2ncc(-c3cccc(-c4ccccc4Cl)c3)o2)c1`, the IC50 in data set [1] was 1.1 µM.
`CCS(=O)(=O)c1ccc(OC)c(Nc2ncc(-c3cccc(-c4ccccn4)c3)o2)c1.CS(=O)(=O)O`: the results for the half-life in data set [2] and in data set [4] were 1.6 h and 3.5 h, respectively. For the same compound, the results for the Vd in [3] and in data set [7] were 3.74 L/kg and 1.03 L/kg, respectively. Besides, the results for the bioavailability in [5] and in [6] were 11% and 7%, respectively.
For `CCS(=O)(=O)c1ccc(OC)c(Nc2ncc(-c3cccc(-c4ccccn4)c3)o2)c1`, the IC50 in the data set on HT-29 stood at 4.5 µM; in data set [1], 5.8 µM. The Cmax in [8] came to 35 µM. In addition, the AUC in [9] worked out at 102 µg·h/mL. Also, the Tmax in [10] stood at 4 h.
In data set [1], `c1ccc(Nc2ncc(-c3ccccc3)o2)cc1` [GW549390X] returned an IC50 of 24 µM.
Still for that read-out and setting: the value for `COc1cc2/c(=N/c3ccc(Br)cc3F)nc[nH]c2cc1OCC1CCN(C)CC1` [VANDETANIB] was 1.2 µM.
Same read-out and setting: the value for `Clc1ccc(Nc2nnc(Cc3ccncc3)c3ccccc23)cc1` [VATALANIB] was 25 µM.
